ChEMBL document CHEMBL1134475, “3-(4-Fluoropiperidin-3-yl)-2-phenylindoles as high affinity, selective, and orally bioavailable h5-HT(2A) receptor antagonists” (J Med Chem, 2001)

tested on: not listed separately; test: Terminal half-life following iv dosing in rat, measured over 48 hr; assay type: ADME, organism-based; settings: in vivo

| SMILES | half-life [h] |
| --- | --- |
| Fc1ccc2c([C@@H]3CNCC[C@H]3F)c(-c3ccccc3)[nH]c2c1 | 12 |

tested on: not listed separately; test: Terminal half-life following iv dosing in rat; assay type: ADME, organism-based; settings: in vivo

| SMILES | half-life [h] |
| --- | --- |
| c1ccc(CCN2[C@@H]3CC[C@H]2CC(c2c(-c4ccccc4)[nH]c4ccccc24)C3)cc1 (some centres not stated) | 2.3 |
| c1ccc(CCN2CCC(c3c(-c4ccccc4)[nH]c4ccccc34)CC2)cc1 | 5.3 |
| F[C@@H]1CCNC[C@H]1c1c(-c2ccccc2)[nH]c2ccccc12 | 1.4 |

tested on: not listed separately; test: Area under the concentration-time curve for 0-4 hr after 2 mg/kg po in rat; assay type: ADME, organism-based; design: time < 4 hr, dose 2 mg/kg, route oral; settings: in vivo
Method in brief: (§1)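 Male Sprague-Dawley rats (~300 g) gavaged at 2 mg/kg (5 mL/kg of 0.5% methocel A4C suspension), five rats; one rat culled per time point up to 4 h for blood. Samples get internal standard and are extracted into ethyl acetate, then LC-MS single ion recording.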

| SMILES | AUC(0-t) at 4 h [ng·h/mL] |
| --- | --- |
| c1ccc(CCN2[C@@H]3CC[C@H]2CC(c2c(-c4ccccc4)[nH]c4ccccc24)C3)cc1 (some centres not stated) | 126 |
| O=C1NCCN1CCN1CCCC(c2c(-c3ccccc3)[nH]c3ccccc23)C1 (configuration not stated) | 217 |
| c1ccc(-c2[nH]c3ccccc3c2C2CCCNC2)cc1 (configuration not stated) | 47 |
| O=C(Nc1ccccc1)c1[nH]c2cc(F)ccc2c1[C@@H]1CNCC[C@H]1F | 8 |

molecular target: D(2) dopamine receptor (Homo sapiens, UniProt P14416); test: Ability to displace [3H]spiperone binding to CHO cells stably expressing dopamine receptor D2; assay type: cell-based; settings: not given
Sequence (P14416 whole entry): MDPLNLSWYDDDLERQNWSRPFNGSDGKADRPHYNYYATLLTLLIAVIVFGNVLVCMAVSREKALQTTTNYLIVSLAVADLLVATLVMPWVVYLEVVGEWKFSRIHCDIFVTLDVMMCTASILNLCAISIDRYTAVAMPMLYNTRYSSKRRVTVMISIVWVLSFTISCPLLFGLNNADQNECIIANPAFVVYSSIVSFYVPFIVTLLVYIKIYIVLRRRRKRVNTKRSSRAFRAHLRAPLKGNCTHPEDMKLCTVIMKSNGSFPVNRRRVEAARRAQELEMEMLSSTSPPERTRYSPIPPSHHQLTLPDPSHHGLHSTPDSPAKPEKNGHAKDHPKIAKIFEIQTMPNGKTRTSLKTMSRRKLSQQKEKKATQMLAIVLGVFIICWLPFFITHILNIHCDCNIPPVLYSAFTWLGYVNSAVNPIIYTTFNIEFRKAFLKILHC

| SMILES | Ki [nM] |
| --- | --- |
| c1ccc(CCN2[C@@H]3CC[C@H]2CC(c2c(-c4ccccc4)[nH]c4ccccc24)C3)cc1 (some centres not stated) | 1000 |
| O=C1NCCN1CCN1CCCC(c2c(-c3ccccc3)[nH]c3ccccc23)C1 (configuration not stated) | > 1300 |
| c1ccc(CCN2CCC(c3c(-c4ccccc4)[nH]c4ccccc34)CC2)cc1 | 350 |
| c1ccc(-c2[nH]c3ccccc3c2C2CCCNC2)cc1 (configuration not stated) | > 1300 |
| O=C(Nc1ccccc1)c1[nH]c2cc(F)ccc2c1[C@@H]1CNCC[C@H]1F | > 1600 |
| F[C@@H]1CCNC[C@H]1c1c(-c2ccccc2)[nH]c2ccccc12 | > 1700 |

tested on: not listed separately; test: Maximum blood concentration after oral dosing at 2 mg/kg in rat; assay type: ADME, organism-based; design: dose 2 mg/kg, route oral; settings: not given; method in brief: as §1

| SMILES | Cmax [ng/mL] |
| --- | --- |
| c1ccc(CCN2[C@@H]3CC[C@H]2CC(c2c(-c4ccccc4)[nH]c4ccccc24)C3)cc1 (some centres not stated) | 210 |
| O=C1NCCN1CCN1CCCC(c2c(-c3ccccc3)[nH]c3ccccc23)C1 (configuration not stated) | 85 |
| c1ccc(-c2[nH]c3ccccc3c2C2CCCNC2)cc1 (configuration not stated) | 26 |
| O=C(Nc1ccccc1)c1[nH]c2cc(F)ccc2c1[C@@H]1CNCC[C@H]1F | 3 |

molecular target: 5-hydroxytryptamine receptor 2A (Homo sapiens, UniProt P28223); test: Ability to displace [3H]ketanserin binding to human 5-hydroxytryptamine 2A receptor stably expressed in CHO cells; assay type: cell-based; settings: not given
Sequence (P28223 whole entry): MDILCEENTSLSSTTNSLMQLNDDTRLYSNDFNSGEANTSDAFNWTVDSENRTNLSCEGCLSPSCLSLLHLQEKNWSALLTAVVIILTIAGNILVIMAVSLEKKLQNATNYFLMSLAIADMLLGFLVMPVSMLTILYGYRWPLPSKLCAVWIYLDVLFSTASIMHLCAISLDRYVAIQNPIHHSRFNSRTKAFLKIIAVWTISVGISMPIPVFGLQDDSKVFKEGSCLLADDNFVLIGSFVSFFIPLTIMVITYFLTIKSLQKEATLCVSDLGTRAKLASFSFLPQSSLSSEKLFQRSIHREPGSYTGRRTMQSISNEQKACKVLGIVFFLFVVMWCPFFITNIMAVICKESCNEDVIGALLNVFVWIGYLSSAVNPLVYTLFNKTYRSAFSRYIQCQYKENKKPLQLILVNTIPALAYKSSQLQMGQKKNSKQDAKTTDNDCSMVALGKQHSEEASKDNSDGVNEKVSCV
Method in brief: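 Membranes from CHO cells stably expressing human 5-HT2A, homogenized in 50 mM Tris-HCl pH 7.5, at 2 mg wet weight/mL. Ki from nonlinear least-squares regression, geometric mean of at least three determinations.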

| SMILES | Ki [nM] |
| --- | --- |
| c1ccc(CCN2[C@@H]3CC[C@H]2CC(c2c(-c4ccccc4)[nH]c4ccccc24)C3)cc1 (some centres not stated) | 1.2 |
| O=C1NCCN1CCN1CCCC(c2c(-c3ccccc3)[nH]c3ccccc23)C1 (configuration not stated) | 26 |
| c1ccc(CCN2CCC(c3c(-c4ccccc4)[nH]c4ccccc34)CC2)cc1 | 0.48 |
| c1ccc(-c2[nH]c3ccccc3c2C2CCCNC2)cc1 (configuration not stated) | 0.99 |
| O=C(Nc1ccccc1)c1[nH]c2cc(F)ccc2c1[C@@H]1CNCC[C@H]1F | 0.09 |
| F[C@@H]1CCNC[C@H]1c1c(-c2ccccc2)[nH]c2ccccc12 | 0.43 |

molecular target: T1, 5-hydroxytryptamine receptor 2C (Homo sapiens, UniProt P28335); test: Ability to displace [3H]mesulergine binding to human 5-hydroxytryptamine 2C receptor stably expressed in CHO cells; assay type: cell-based; settings: not given
T1 sequence (P28335 whole entry): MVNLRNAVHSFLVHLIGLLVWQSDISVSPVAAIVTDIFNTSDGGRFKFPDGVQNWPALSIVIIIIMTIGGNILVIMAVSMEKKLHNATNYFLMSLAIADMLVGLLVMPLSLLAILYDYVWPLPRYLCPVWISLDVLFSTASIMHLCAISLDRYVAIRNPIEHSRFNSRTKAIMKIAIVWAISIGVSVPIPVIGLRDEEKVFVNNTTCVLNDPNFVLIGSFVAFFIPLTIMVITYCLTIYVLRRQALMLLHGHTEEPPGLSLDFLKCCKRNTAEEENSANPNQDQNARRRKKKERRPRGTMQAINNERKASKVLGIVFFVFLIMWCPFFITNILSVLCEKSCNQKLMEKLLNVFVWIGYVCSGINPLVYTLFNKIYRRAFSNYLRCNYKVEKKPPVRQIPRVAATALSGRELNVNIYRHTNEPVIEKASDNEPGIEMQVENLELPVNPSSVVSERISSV

| SMILES | Ki [nM] |
| --- | --- |
| c1ccc(CCN2[C@@H]3CC[C@H]2CC(c2c(-c4ccccc4)[nH]c4ccccc24)C3)cc1 (some centres not stated) | 400 |
| O=C1NCCN1CCN1CCCC(c2c(-c3ccccc3)[nH]c3ccccc23)C1 (configuration not stated) | 2500 |
| c1ccc(-c2[nH]c3ccccc3c2C2CCCNC2)cc1 (configuration not stated) | 89 |
| O=C(Nc1ccccc1)c1[nH]c2cc(F)ccc2c1[C@@H]1CNCC[C@H]1F | 48 |
| F[C@@H]1CCNC[C@H]1c1c(-c2ccccc2)[nH]c2ccccc12 | 19 |

tested on: not listed separately; test: Terminal half-life following iv dosing in dog, measured over 48 hr; assay type: ADME, organism-based, Canis lupus familiaris; settings: in vivo

| SMILES | half-life [h] |
| --- | --- |
| Fc1ccc2c([C@@H]3CNCC[C@H]3F)c(-c3ccccc3)[nH]c2c1 | 6.4 |

molecular target: T2, Adrenergic receptor alpha-1 (Rattus norvegicus, UniProt P15823+P23944+P43140); test: Ability to displace [3H]-prazosin binding to rat cortical membranes expressing Alpha-1 adrenergic receptors; settings: not given
T2 sequence (P15823 whole entry): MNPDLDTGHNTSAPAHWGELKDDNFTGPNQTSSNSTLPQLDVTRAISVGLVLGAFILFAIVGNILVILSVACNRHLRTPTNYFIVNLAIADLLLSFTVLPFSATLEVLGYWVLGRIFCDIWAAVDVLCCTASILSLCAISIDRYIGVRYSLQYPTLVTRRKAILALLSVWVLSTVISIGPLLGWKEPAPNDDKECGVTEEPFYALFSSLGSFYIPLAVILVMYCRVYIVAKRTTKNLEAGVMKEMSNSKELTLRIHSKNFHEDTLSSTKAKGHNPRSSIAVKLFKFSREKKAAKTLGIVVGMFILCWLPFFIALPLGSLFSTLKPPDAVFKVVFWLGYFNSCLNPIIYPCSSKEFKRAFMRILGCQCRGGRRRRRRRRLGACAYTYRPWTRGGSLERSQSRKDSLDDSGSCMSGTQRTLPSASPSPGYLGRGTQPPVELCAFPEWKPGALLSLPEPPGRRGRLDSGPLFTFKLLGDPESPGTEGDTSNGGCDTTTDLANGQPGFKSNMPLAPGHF
T2 sequence (P23944 whole entry): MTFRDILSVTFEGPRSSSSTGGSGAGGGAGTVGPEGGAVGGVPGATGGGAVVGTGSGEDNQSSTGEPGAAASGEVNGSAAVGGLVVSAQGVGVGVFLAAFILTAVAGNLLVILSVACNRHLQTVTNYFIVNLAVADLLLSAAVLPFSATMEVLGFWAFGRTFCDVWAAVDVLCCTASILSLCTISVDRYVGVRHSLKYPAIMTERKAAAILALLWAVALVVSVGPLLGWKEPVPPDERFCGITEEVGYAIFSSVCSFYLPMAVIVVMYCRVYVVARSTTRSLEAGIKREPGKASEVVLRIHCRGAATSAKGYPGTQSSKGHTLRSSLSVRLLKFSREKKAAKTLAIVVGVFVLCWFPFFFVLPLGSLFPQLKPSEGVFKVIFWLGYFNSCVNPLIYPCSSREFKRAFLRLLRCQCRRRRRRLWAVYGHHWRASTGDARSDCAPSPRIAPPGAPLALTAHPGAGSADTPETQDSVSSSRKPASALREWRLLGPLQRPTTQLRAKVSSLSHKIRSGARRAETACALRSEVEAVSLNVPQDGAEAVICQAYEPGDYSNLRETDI
T2 sequence (P43140 whole entry): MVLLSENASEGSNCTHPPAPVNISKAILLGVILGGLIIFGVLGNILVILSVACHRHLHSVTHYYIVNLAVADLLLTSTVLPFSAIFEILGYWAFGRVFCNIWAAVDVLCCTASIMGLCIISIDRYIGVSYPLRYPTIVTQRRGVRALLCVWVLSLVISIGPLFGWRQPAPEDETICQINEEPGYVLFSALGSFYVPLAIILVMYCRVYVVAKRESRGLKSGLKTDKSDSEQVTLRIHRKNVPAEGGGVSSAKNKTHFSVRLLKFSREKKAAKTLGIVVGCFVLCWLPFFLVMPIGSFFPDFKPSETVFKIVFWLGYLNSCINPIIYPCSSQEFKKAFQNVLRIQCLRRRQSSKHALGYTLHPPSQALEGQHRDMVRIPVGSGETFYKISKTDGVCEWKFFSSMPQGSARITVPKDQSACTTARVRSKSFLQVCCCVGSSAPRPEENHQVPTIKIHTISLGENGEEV

| SMILES | Ki [nM] |
| --- | --- |
| c1ccc(CCN2[C@@H]3CC[C@H]2CC(c2c(-c4ccccc4)[nH]c4ccccc24)C3)cc1 (some centres not stated) | 250 |
| c1ccc(CCN2CCC(c3c(-c4ccccc4)[nH]c4ccccc34)CC2)cc1 | 25 |
| c1ccc(-c2[nH]c3ccccc3c2C2CCCNC2)cc1 (configuration not stated) | 21 |
| O=C(Nc1ccccc1)c1[nH]c2cc(F)ccc2c1[C@@H]1CNCC[C@H]1F | 3.9 |
| F[C@@H]1CCNC[C@H]1c1c(-c2ccccc2)[nH]c2ccccc12 | 25 |

molecular target: Voltage-gated inwardly rectifying potassium channel KCNH2 (Homo sapiens, UniProt Q12809); test: Displacement of [3H]dofetilide from HEK cells expressing hERG voltage dependent IKr potassium channel Kv11.1; settings: not given
Sequence (Q12809 whole entry): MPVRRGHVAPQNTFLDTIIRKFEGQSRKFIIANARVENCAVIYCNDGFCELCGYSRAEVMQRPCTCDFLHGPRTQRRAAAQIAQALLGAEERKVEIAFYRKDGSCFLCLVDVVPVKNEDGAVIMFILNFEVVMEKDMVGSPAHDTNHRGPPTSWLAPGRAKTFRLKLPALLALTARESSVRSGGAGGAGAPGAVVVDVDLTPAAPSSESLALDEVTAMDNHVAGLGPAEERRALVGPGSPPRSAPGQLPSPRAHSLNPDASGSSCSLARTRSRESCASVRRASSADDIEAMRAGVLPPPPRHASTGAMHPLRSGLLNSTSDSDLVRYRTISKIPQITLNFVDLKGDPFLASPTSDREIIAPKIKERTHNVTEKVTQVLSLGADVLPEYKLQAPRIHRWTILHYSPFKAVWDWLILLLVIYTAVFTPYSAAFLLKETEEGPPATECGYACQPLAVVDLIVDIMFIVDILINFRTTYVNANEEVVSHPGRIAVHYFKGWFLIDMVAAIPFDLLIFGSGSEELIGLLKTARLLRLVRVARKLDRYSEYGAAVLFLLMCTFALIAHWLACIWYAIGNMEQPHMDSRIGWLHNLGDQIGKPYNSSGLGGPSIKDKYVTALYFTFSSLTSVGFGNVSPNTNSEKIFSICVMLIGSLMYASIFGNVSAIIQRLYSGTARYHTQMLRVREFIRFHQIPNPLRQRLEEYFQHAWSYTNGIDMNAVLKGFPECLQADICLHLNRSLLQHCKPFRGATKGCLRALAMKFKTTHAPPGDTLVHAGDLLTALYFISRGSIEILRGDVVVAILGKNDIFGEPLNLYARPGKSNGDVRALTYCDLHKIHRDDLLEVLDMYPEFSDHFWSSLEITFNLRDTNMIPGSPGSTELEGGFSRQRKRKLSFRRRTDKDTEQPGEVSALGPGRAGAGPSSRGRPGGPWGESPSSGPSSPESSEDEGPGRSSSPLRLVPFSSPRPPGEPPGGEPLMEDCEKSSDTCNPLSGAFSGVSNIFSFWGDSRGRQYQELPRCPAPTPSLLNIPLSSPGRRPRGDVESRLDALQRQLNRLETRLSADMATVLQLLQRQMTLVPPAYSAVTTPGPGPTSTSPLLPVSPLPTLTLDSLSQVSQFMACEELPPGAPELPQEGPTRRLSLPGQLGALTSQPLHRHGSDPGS

| SMILES | Ki [nM] |
| --- | --- |
| c1ccc(CCN2[C@@H]3CC[C@H]2CC(c2c(-c4ccccc4)[nH]c4ccccc24)C3)cc1 (some centres not stated) | 18 |

tested on: not listed separately; test: Bioavailability in dog (dose 0.5-2 mg/kg i.v. and p.o.); assay type: ADME, organism-based, Canis lupus familiaris; settings: in vivo, po
Method in brief: (§2)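 Female Beagle dogs (10-12 kg), three per route; i.v. cephalic-vein bolus (1 mL/kg PEG 300/water) and oral gavage (5 mL/kg of 0.5% methocel A4C suspension), 0.5-2 mg/kg. Serial blood to 24 h; plasma extracted with ethyl acetate, LC-MS. Model-independent bioavailability and terminal half-life after i.v. dosing.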

| SMILES | bioavailability [%] |
| --- | --- |
| c1ccc(CCN2CCC(c3c(-c4ccccc4)[nH]c4ccccc34)CC2)cc1 | 4 |
| F[C@@H]1CCNC[C@H]1c1c(-c2ccccc2)[nH]c2ccccc12 | 37 |

tested on: not listed separately; test: Bioavailability in rat (dose 0.5-2 mg/kg i.v. and p.o.); assay type: ADME, organism-based; settings: in vivo, po
Method in brief: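 Male Sprague-Dawley rats (~300 g), jugular-cannulated, three per route. Dosing by i.v. tail-vein bolus and oral gavage, each in a suitable vehicle. Serial jugular blood samples taken; plasma extracted with ethyl acetate against an internal standard. Analysis by LC-MS with single ion recording. F from model-independent parameters.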

| SMILES | bioavailability [%] |
| --- | --- |
| c1ccc(CCN2[C@@H]3CC[C@H]2CC(c2c(-c4ccccc4)[nH]c4ccccc24)C3)cc1 (some centres not stated) | 18 |
| F[C@@H]1CCNC[C@H]1c1c(-c2ccccc2)[nH]c2ccccc12 | 18 |

tested on: not listed separately; test: Terminal half-life following iv dosing in dog; assay type: ADME, organism-based, Canis lupus familiaris; settings: in vivo; method in brief: as §2

| SMILES | half-life [h] |
| --- | --- |
| c1ccc(CCN2CCC(c3c(-c4ccccc4)[nH]c4ccccc34)CC2)cc1 | 9.8 |
| F[C@@H]1CCNC[C@H]1c1c(-c2ccccc2)[nH]c2ccccc12 | 7.4 |
